From ChEMBL document CHEMBL4834474, “Terphenyl-Based Small-Molecule Inhibitors of Programmed Cell Death-1/Programmed Death-Ligand 1 Protein-Protein Interaction” (J Med Chem, 2021)
The source made the active and inactive calls. No cut-off for these calls is given here.

Legend:
[1] = target: T1, Programmed cell death protein 1/Programmed cell death 1 ligand 1 (Homo sapiens) (UniProt Q15116+Q9NZQ7); test: Inhibition of PD-1/PD-L1 interaction in human Jurkat cells cocultured with CHO cells expressing PD-Ll/TCRAct assessed as activation of effector Jurkat cells at 0.01 to 100 uM incubated for 6 hrs by luciferase reporter gene based immune checkpoint blockade cell-based assay; conditions: dose 0.01-100 µM
Outline: (§1)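 CHO/TCRAct/PD-L1, CHO/TCRAct or CHO-K1 cells seeded at 10,000/well. Next day overlaid with Jurkat-ECs (20,000/well) plus compound dilutions, DMSO held at 0.1%. Incubated 6 h at 37 °C, 5% CO2; luciferase reagent added for 20 min at room temperature; luminescence read. Fold induction over DMSO-treated cells; mean ± SD, 3–5 experiments; EC50 by Hill fit.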

Jurkat = test: Cytotoxicity against human Jurkat effector cells at 10 uM after 48 hrs; type: cell-based
Outline: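 Jurkat-ECs (PD-1, NFAT-RE luciferase) exposed to increasing compound concentrations, DMSO constant at 0.1%. After 48 h, tetrazolium redox dye added for a further 2 h at 37 °C, 5% CO2. Absorbance at 590 nm, 750 nm reference. Survival relative to DMSO controls; mean ± SD of three independent experiments; EC50 from dose–response curve.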

[2] = target: T1, Programmed cell death protein 1/Programmed cell death 1 ligand 1 (Homo sapiens); test: Inhibition of PD-1/PD-L1 interaction in human Jurkat cells cocultured with CHO cells expressing TCRAct assessed as activation of effector Jurkat cells incubated for 6 hrs by luciferase reporter gene based immune checkpoint blockade cell-based assay; outline: as §1
[3] = target: Programmed cell death 1 ligand 1 (Homo sapiens) (UniProt Q9NZQ7); test: Binding affinity to human PD-L1 assessed as induction of protein dimerization by 1H NMR method
[4] = target: T1, Programmed cell death protein 1/Programmed cell death 1 ligand 1 (Homo sapiens); test: Inhibition of PD-1/PD-L1 interaction in human PBMCs cocultured with CHO cells expressing PD-L1/TCRAct assessed as increase in CD25 expression on CD4+ T cells at 0.1 to 2.5 uM incubated for 48 hrs by flow cytometry; type: cell-based; conditions: PBMC, dose 0.1-2.5 µM
Outline: (§2)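 PBMCs isolated by density gradient from healthy donor blood (citrate dextrose anticoagulant). 3 × 10^5 cells added to preseeded CHO/TCRAct/PD-L1 cells with compound at 0.1, 0.5 or 2.5 μM, 0.1% DMSO as control. Cocultured 48 h at 37 °C, 5% CO2. Detached cells stained 20 min at RT for CD4, CD8, CD69, CD25, HLA-DR, PD-1; flow cytometry. Four donors; one-way ANOVA with Fisher post hoc.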

[5] = target: T1, Programmed cell death protein 1/Programmed cell death 1 ligand 1 (Homo sapiens); test: Inhibition of PD-1/PD-L1 interaction in human PBMCs cocultured with in CHO cells expressing PD-L1/TCRAct assessed as increase in HLA-DR expression on CD8+ T cells at 0.1 to 2.5 uM incubated for 48 hrs by flow cytometry; type: cell-based; conditions: PBMC, dose 0.1-2.5 µM; outline: as §2
[6] = target: T1, Programmed cell death protein 1/Programmed cell death 1 ligand 1 (Homo sapiens); test: Inhibition of PD-1/PD-L1 interaction in human PBMCs cocultured with CHO cells expressing PD-L1/TCRAct assessed as increase in PD-1 receptor expression on CD8+ T cells at 0.1 to 2.5 uM incubated for 48 hrs by flow cytometry; type: cell-based; conditions: PBMC, dose 0.1-2.5 µM; outline: as §2
[7] = target: T1, Programmed cell death protein 1/Programmed cell death 1 ligand 1 (Homo sapiens); test: Inhibition of PD-1/PD-L1 interaction in human PBMCs cocultured with CHO cells expressing PD-L1/TCRAct assessed as increase in PD-1 receptor expression on CD4+ T cells at 0.1 to 2.5 uM incubated for 48 hrs by flow cytometry; type: cell-based; conditions: PBMC, dose 0.1-2.5 µM; outline: as §2
[8] = target: T1, Programmed cell death protein 1/Programmed cell death 1 ligand 1 (Homo sapiens); test: Inhibition of PD-1/PD-L1 interaction in human PBMCs cocultured with CHO cells expressing PD-L1/TCRAct assessed as increase in HLA-DR expression on CD4+ T cells at 0.1 to 2.5 uM incubated for 48 hrs by flow cytometry; type: cell-based; conditions: PBMC, dose 0.1-2.5 µM; outline: as §2
[9] = target: T1, Programmed cell death protein 1/Programmed cell death 1 ligand 1 (Homo sapiens); test: Inhibition of PD-1/PD-L1 interaction in human PBMCs cocultured with CHO cells expressing PD-L1/TCRAct assessed as increase in CD25 expression on CD8+ T cells at 0.1 to 2.5 uM incubated for 48 hrs by flow cytometry; type: cell-based; conditions: PBMC, dose 0.1-2.5 µM; outline: as §2
[10] = target: T1, Programmed cell death protein 1/Programmed cell death 1 ligand 1 (Homo sapiens); test: Inhibition of PD-1/PD-L1 interaction in human PBMCs cocultured with CHO cells expressing PD-L1/TCRAct assessed as increase in TNFalpha expression at 0.1 to 2.5 uM incubated for 48 hrs by TCA; type: cell-based; conditions: PBMC, dose 0.1-2.5 µM
Outline: (§3)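 Culture supernatants taken from 48 h cocultures of PBMCs with CHO/TCRAct/PD-L1 cells (compound 0.1, 0.5, 2.5 μM). IL-2, IL-6, IL-10, IFN-γ, TNFα quantified by cytometric bead array against standard curves. Per donor, normalized to untreated PBMC plus CHO/TCRAct coculture. Mean ± SEM of four donors; one-way ANOVA, Fisher post hoc.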

[11] = target: T1, Programmed cell death protein 1/Programmed cell death 1 ligand 1 (Homo sapiens); test: Inhibition of PD-1/PD-L1 interaction in human PBMCs cocultured with CHO cells expressing PD-L1/TCRAct assessed as increase in IL-10 expression at 0.1 to 2.5 uM incubated for 48 hrs by TCA; type: cell-based; conditions: PBMC, dose 0.1-2.5 µM; outline: as §3
[12] = target: T1, Programmed cell death protein 1/Programmed cell death 1 ligand 1 (Homo sapiens); test: Inhibition of PD-1/PD-L1 interaction in human PBMCs cocultured with CHO cells expressing PD-L1/TCRAct assessed as increase in IL-6 expression at 0.1 to 2.5 uM incubated for 48 hrs by TCA; type: cell-based; conditions: PBMC, dose 0.1-2.5 µM; outline: as §3
[13] = target: Programmed cell death 1 ligand 1 (Mus musculus) (UniProt Q9EP73); test: Binding affinity to mouse PD-L1 assessed as induction of protein dimerization by 1H NMR method
[14] = target: T1, Programmed cell death protein 1/Programmed cell death 1 ligand 1 (Homo sapiens); test: Inhibition of PD-1/PD-L1 interaction in human PBMCs cocultured with CHO cells expressing PD-L1/TCRAct assessed as increase in IL-2 expression at 0.1 to 2.5 uM incubated for 48 hrs by TCA; type: cell-based; conditions: PBMC, dose 0.1-2.5 µM; outline: as §3
[15] = target: T1, Programmed cell death protein 1/Programmed cell death 1 ligand 1 (Homo sapiens); test: Inhibition of PD-1/PD-L1 interaction in human PBMCs cocultured with CHO cells expressing PD-L1/TCRAct assessed as increase in INFgamma expression at 0.1 to 2.5 uM incubated for 48 hrs by TCA; type: cell-based; conditions: PBMC, dose 0.1-2.5 µM; outline: as §3

Sequence of Programmed cell death 1 ligand 1 (Homo sapiens) (Q9NZQ7 whole entry): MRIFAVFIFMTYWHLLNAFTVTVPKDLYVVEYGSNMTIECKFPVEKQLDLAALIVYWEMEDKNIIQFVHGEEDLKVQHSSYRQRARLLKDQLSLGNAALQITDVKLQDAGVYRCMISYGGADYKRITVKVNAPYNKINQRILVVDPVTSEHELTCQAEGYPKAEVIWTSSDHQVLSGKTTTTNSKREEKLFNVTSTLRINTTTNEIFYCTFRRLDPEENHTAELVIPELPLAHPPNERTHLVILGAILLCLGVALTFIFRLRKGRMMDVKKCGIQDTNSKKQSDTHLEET
Sequence of Programmed cell death 1 ligand 1 (Mus musculus) (Q9EP73 whole entry): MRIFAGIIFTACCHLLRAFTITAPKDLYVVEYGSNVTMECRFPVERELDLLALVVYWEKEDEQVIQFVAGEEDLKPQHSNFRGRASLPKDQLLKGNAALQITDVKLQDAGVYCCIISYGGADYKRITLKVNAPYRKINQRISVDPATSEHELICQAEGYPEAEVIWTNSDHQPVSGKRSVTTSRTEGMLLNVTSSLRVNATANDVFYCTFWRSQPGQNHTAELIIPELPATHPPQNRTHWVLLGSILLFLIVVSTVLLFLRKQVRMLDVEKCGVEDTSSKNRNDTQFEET

Compound | inhibition [1] | Activity (Jurkat) | inhibition [2] | Activity [3] | other results
COc1cc(-c2cccc(-c3ccc4c(c3)OCCO4)c2Cl)ccc1CNCCNS(C)(=O)=O | Active | Non-Toxic | inactive | – | –
COc1cc(-c2cccc(-c3ccc4c(c3)OCCO4)c2Cl)ccc1CNCCNC(=O)CN | Active | Non-Toxic | inactive | – | –
COc1cc(-c2cccc(-c3ccc4c(c3)OCCO4)c2Cl)ccc1CNCCNC(C)=O | Active | Non-Toxic | inactive | Active | –
COc1cc(-c2cccc(-c3ccc4c(c3)OCCO4)c2Cl)ccc1CNCCNC(N)=O | Active | Non-Toxic | inactive | – | inhibition [4]: inactive; inhibition [5]: inactive; inhibition [6]: Active; inhibition [7]: Active; inhibition [8]: inactive; inhibition [9]: inactive
COc1cc(-c2cccc(-c3ccc4c(c3)OCCO4)c2Cl)ccc1CNC(CO)CO | Active | Non-Toxic | inactive | – | –
CC(=O)NCCNCc1ccc(-c2cccc(-c3ccc4c(c3)OCCO4)c2Cl)cc1OCC#N | – | – | – | Active | –
COc1cc(-c2cccc(-c3ccc4c(c3)OCCO4)c2Cl)ccc1CNC(CO)(CO)CO | Active | Non-Toxic | inactive | Active | inhibition [10]: Active; inhibition [11]: Active; inhibition [4]: Active; inhibition [12]: Active; inhibition [5]: Active; Activity [13]: inactive; inhibition [14]: Active; inhibition [6]: Active; inhibition [7]: Active; inhibition [15]: Active; inhibition [8]: Active; inhibition [9]: Active
